The subject of assay [1] is Vero E6 viability, CellTiter-Glo luminescence, 72 h. In words: viability loss in Vero E6 cells – cell-based, set 3, cytotoxicity control for PfM17LAP inhibitor project, dose response (AID 602317). In a few lines: (§1)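 Material: Vero E6 cell line. Doses: 10-point compound series in 2-fold dilution steps. Schedule: 72 h compound exposure at 37 °C, 5% CO2. Measured by: CellTiter-Glo luminescence. Measure: % viability and CC50, 4-parameter fit.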

Experiment in assay [2]: as above
The following applies: Vero E6 viability, CellTiter-Glo luminescence, 72 h; at 50 µM (top of the series). In a few lines: as §1

Our source for the CC50 and viability values is PubChem BioAssay AID602317 (Southern Research Specialized Biocontainment Screening …, 2012).

Molecules are shown by their SMILES. Inconclusive results are not listed. The source made the active and inactive calls.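 How the source made its calls: active means viability under 80% at one or more tested concentrations, read as toxic; inconclusive means replicate runs disagree on whether the viability cutoff is met; inactive means viability stays at 80% or higher at every dose.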

As usually defined, the CC50 is the concentration at which the toxic effect on the cells reaches its halfway point. Take `CCCCOc1ccc(CN(O)C(=O)c2ccccc2)cc1`: the CC50 in assay [1] was 20.9 µM.
The term viability denotes a read-out of living cells in per cent, often relative to untreated cells. On to `CN(C)CCOc1ccc(CC(=O)O)cc1`, for which the viability in assay [2] was 98.8% (inactive).
With `Oc1ccc(CCNC(c2ccccc2)c2ccccc2)cc1O`, in assay [1], the CC50 was 38.7 µM.
On to `COc1ccc(CC(=O)NO)cc1`, for which the viability in assay [2] is 102% (inactive).
On the same count and under the same terms, the result for `CCOc1ccc(CC(=O)NO)cc1` reads 96.8% (inactive); that for `CCCCOc1ccc(C(C)(C)C(=O)O)cc1`, 98.2% (inactive).
Consider `CCCCOc1ccc(CCC(=O)NO)cc1`, for which the cytotoxic concentration (CC50) in assay [1] was 34.1 µM.
On the same count and under the same terms, as for `COc1ccc(CCNC(c2ccccc2)c2ccccc2)cc1OC`, the figure is 45.8 µM.
Take `O=C(NCc1ccc2c(c1)OCO2)C1CCN(S(=O)(=O)c2ccc(Br)s2)CC1`: the viability in assay [2] was 95.4% (inactive).
As for `COc1ccc(CCN(C)c2c3ccccc3nc3ccccc23)cc1OC`, the CC50 in assay [1] was 40.8 µM.
For the compound `O=C(Cc1ccc(Oc2ccccc2)cc1)NO`, the CC50 in assay [1] is 45 µM.
Turning to `CCC(C)Oc1ccc(CC(=O)OC)cc1` (stereo unspecified), in assay [2], the viability was 93% (inactive).
The same measure, in the same setting: the result for `CCCCOc1ccc(C(C)(C)C(=O)NO)cc1` reads 81.2% (inactive).
Still for that read-out and setting: the result for `CCCCOc1ccc(C(C)C(=O)OC)cc1` (stereo unspecified) reads 97.4% (inactive); that for `CCCCOc1ccc(CC(=O)O)cc1`, 95.5% (inactive).
In the case of `CCCCOc1ccc(C(C)C(=O)O)cc1` (stereo unspecified), the viability in assay [2] was 90.8% (inactive).
Turning to `CC[C@H](C)[C@H](NS(=O)(=O)c1ccc(Br)s1)C(=O)NCc1ccc2c(c1)OCO2`, the viability in assay [2] was 107% (inactive).
As for `CCCCOc1ccc(CNc2c(N(O)Cc3ccccc3)c(=O)c2=O)cc1`, the viability in assay [2] is 95.5% (inactive).
For the compound `CC(C)(C(=O)NO)c1ccccc1`, the viability in assay [2] was 104% (inactive).
On to `CN1CCN(CCCc2ccc(O)c(O)c2)CC1`, for which, in assay [2], the viability was 96% (inactive).
On to `O=C(NO)c1cccc2ccccc12`, for which, in assay [2], the viability was 84.7% (inactive).
With `COC(=O)Cc1ccc(OCC(C)C)cc1`, in assay [2], the viability is 109% (inactive).
Take `O=C(Cc1ccc(OCc2ccccc2)cc1)NO`: the CC50 in assay [1] is 48.5 µM.
Turning to `CN1CCN(c2nc(-c3ccc(O)c(O)c3)cs2)CC1`, the viability in assay [2] was 97.9% (inactive).
Consider `COc1ccc(CCN(C)c2ccnc3ccccc23)cc1OC`, for which, in assay [2], the viability was 84.9% (inactive).
On to `CN(O)C(=O)Cc1ccc(OCc2ccccc2)cc1`, for which, in assay [1], the CC50 was 32.5 µM.
Regarding `CN1CCN(CCc2ccc(O)c(O)c2)CC1`, the viability in assay [2] is 102% (inactive).
Consider `CC[C@H](C)[C@H](NS(=O)(=O)c1ccc(Br)s1)C(=O)NCc1ccc(Cl)cc1`, for which the CC50 in assay [1] was 46.4 µM.
For `Oc1ccc(-c2csc(Nc3ncccn3)n2)cc1O`, the viability in assay [2] is 87.7% (inactive).
The same measure, in the same setting: the result for `CCCCOc1cccc(CC(=O)OC)c1` reads 99.7% (inactive).
On to `CCCOc1ccc(CC(=O)NO)cc1`, for which the viability in assay [2] is 91.5% (inactive).
For `COc1ccc(CCNc2c3ccccc3nc3ccccc23)cc1OC`, the CC50 in assay [1] was 17.9 µM.
For the compound `Cc1ccc(CC(=O)NO)cc1`, in assay [2], the viability was 104% (inactive).
On to `O=C(NCc1ccc(Cl)cc1)C1CCN(S(=O)(=O)c2ccc(Br)s2)CC1`, for which, in assay [1], the 50% cytotoxic concentration (CC50) was 21.8 µM.
Turning to `COC(=O)Cc1ccc(OCCN(C)C)cc1`, the viability in assay [2] is 98.9% (inactive).
`CC[C@H](C)[C@H](NC(=O)c1ccc(C(C)(C)C)cc1)C(=O)NCc1ccc2c(c1)OCO2`: the CC50 in assay [1] was 38.2 µM.
For `CCCCOc1ccc(CNc2c(N(C)O)c(=O)c2=O)cc1`, the viability in assay [2] is 91% (inactive).
`CCCOc1ccc(CC(=O)OC)cc1`: in assay [2], the viability was 100% (inactive).
For `CCCCOc1ccc(CC(=O)N(C)O)cc1`, in assay [1], the CC50 is 44.6 µM.
For `COc1ccc(CCCN2CCN(C)CC2)cc1OC`, the viability in assay [2] is 99.5% (inactive).
Consider `CCCCCCCCCC(=O)NO`, for which, in assay [1], the CC50 was 31 µM.
As to `CCc1ccc(NC(=O)Cc2nc(-c3ccc(O)c(O)c3)cs2)cc1`, the CC50 in assay [1] is 42.2 µM.
In the case of `CCCCOc1ccc(C(C)C(=O)NO)cc1` (stereo unspecified), the CC50 in assay [1] is 40.8 µM.
Turning to `Oc1ccc(CCNc2ccnc3ccccc23)cc1O`, in assay [2], the viability was 95.5% (inactive).
As to `Oc1ccc(CCNc2c3ccccc3nc3ccccc23)cc1O`, in assay [1], the CC50 is 45.4 µM.
For the compound `CCCOc1ccc(CC(=O)O)cc1`, the viability in assay [2] is 81.1% (inactive).
